Assay results taken from ChEMBL document CHEMBL5058577, “EUbOPEN Chemogenomics Library 2 (Multiplex)” (2022).

Tested on: HEK-293T
Test: Multiplex assay against HEK293T
Type: toxicity, cell-based
Conditions: human
Method in brief: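 Tubulin, mitochondrial-mass and membrane-permeability phenotypes are per cents of healthy-nucleus cells. Cells were gated by CellPathfinder machine learning into Hoechst high-intensity objects or normal cells, normal cells into healthy, pyknosed or fragmented nuclei, and pyknosed cells into mitotic or apoptotic. Before that, live cells stained at seeding with Hoechst33342, BioTracker Green Microtubule Cytoskeleton Dye, MitoTracker Red and Annexin V Alexa Fluor 680 were imaged on a CQ1 microscope at 37°C and 5% CO2 after compound addition.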

[1] = 12 h, 1 µM, compound concentration 1 uM, replicate 1
[2] = 12 h, 1 µM, compound concentration 1 uM, replicate 2
[3] = 12 h, 10 µM, compound concentration 10 uM, replicate 1
[4] = 12 h, 10 µM, compound concentration 10 uM, replicate 2
[5] = 24 h, 1 µM, compound concentration 1 uM, replicate 1
[6] = 24 h, 1 µM, compound concentration 1 uM, replicate 2
[7] = 24 h, 10 µM, compound concentration 10 uM, replicate 1
[8] = 24 h, 10 µM, compound concentration 10 uM, replicate 2
[9] = 48 h, 1 µM, compound concentration 1 uM, replicate 1
[10] = 48 h, 1 µM, compound concentration 1 uM, replicate 2
[11] = 48 h, 10 µM, compound concentration 10 uM, replicate 1
[12] = 48 h, 10 µM, compound concentration 10 uM, replicate 2

Compound: N[C@](CC1c2ccccc2Oc2ccccc21)(C(=O)O)[C@H]1C[C@@H]1C(=O)O
- Population Apoptotic (%) [1]: 38%
- Population Fragmented Nuclei (%) [1]: 6%
- Population Healthy Nuclei (%) [1]: 83%
- Population Hoechst High Intensity Objects (%) [1]: 7%
- Population Membrane Permeable-Phenotype (%) [1]: 0%
- Population Mitochondria Different-Phenotype (%) [1]: 43%
- Population Mitotic Cells (%) [1]: 61%
- Population Normal (%) [1]: 92%
- Population Pyknosed Nuclei (%) [1]: 10%
- Population Tubulin-Different-Phenotype (%) [1]: 27%
- Total Cell Count [1]: 447
- Population Apoptotic (%) [2]: 54%
- Population Fragmented Nuclei (%) [2]: 7%
- Population Healthy Nuclei (%) [2]: 79%
- Population Hoechst High Intensity Objects (%) [2]: 5%
- Population Mitochondria Different-Phenotype (%) [2]: 58%
- Population Mitotic Cells (%) [2]: 45%
- Population Normal (%) [2]: 94%
- Population Pyknosed Nuclei (%) [2]: 12%
- Population Tubulin-Different-Phenotype (%) [2]: 25%
- Total Cell Count [2]: 270
- Population Apoptotic (%) [3]: 32%
- Population Fragmented Nuclei (%) [3]: 9%
- Population Healthy Nuclei (%) [3]: 78%
- Population Hoechst High Intensity Objects (%) [3]: 8%
- Population Membrane Permeable-Phenotype (%) [3]: 0%
- Population Mitochondria Different-Phenotype (%) [3]: 40%
- Population Mitotic Cells (%) [3]: 67%
- Population Normal (%) [3]: 91%
- Population Pyknosed Nuclei (%) [3]: 12%
- Population Tubulin-Different-Phenotype (%) [3]: 23%
- Total Cell Count [3]: 381
- Population Fragmented Nuclei (%) [4]: 4%
- Population Healthy Nuclei (%) [4]: 81%
- Population Hoechst High Intensity Objects (%) [4]: 7%
- Population Mitochondria Different-Phenotype (%) [4]: 66%
- Population Normal (%) [4]: 92%
- Population Pyknosed Nuclei (%) [4]: 13%
- Population Tubulin-Different-Phenotype (%) [4]: 31%
- Total Cell Count [4]: 382
- Population Apoptotic (%) [5]: 21%
- Population Fragmented Nuclei (%) [5]: 8%
- Population Healthy Nuclei (%) [5]: 81%
- Population Hoechst High Intensity Objects (%) [5]: 3%
- Population Membrane Permeable-Phenotype (%) [5]: 1%
- Population Mitochondria Different-Phenotype (%) [5]: 24%
- Population Mitotic Cells (%) [5]: 78%
- Population Normal (%) [5]: 96%
- Population Pyknosed Nuclei (%) [5]: 10%
- Population Tubulin-Different-Phenotype (%) [5]: 15%
- Total Cell Count [5]: 629
- Population Apoptotic (%) [6]: 38%
- Population Fragmented Nuclei (%) [6]: 9%
- Population Healthy Nuclei (%) [6]: 84%
- Population Hoechst High Intensity Objects (%) [6]: 5%
- Population Membrane Permeable-Phenotype (%) [6]: 0%
- Population Mitochondria Different-Phenotype (%) [6]: 30%
- Population Mitotic Cells (%) [6]: 61%
- Population Normal (%) [6]: 94%
- Population Pyknosed Nuclei (%) [6]: 6%
- Population Tubulin-Different-Phenotype (%) [6]: 16%
- Total Cell Count [6]: 368
- Population Apoptotic (%) [7]: 29%
- Population Fragmented Nuclei (%) [7]: 10%
- Population Healthy Nuclei (%) [7]: 79%
- Population Hoechst High Intensity Objects (%) [7]: 5%
- Population Membrane Permeable-Phenotype (%) [7]: 0%
- Population Mitochondria Different-Phenotype (%) [7]: 30%
- Population Mitotic Cells (%) [7]: 70%
- Population Normal (%) [7]: 94%
- Population Pyknosed Nuclei (%) [7]: 10%
- Population Tubulin-Different-Phenotype (%) [7]: 17%
- Total Cell Count [7]: 510
- Population Apoptotic (%) [8]: 40%
- Population Fragmented Nuclei (%) [8]: 6%
- Population Healthy Nuclei (%) [8]: 82%
- Population Mitochondria Different-Phenotype (%) [8]: 41%
- Population Mitotic Cells (%) [8]: 59%
- Population Pyknosed Nuclei (%) [8]: 11%
- Population Tubulin-Different-Phenotype (%) [8]: 16%
- Total Cell Count [8]: 471
- Population Apoptotic (%) [9]: 12%
- Population Fragmented Nuclei (%) [9]: 11%
- Population Healthy Nuclei (%) [9]: 80%
- Population Hoechst High Intensity Objects (%) [9]: 2%
- Population Membrane Permeable-Phenotype (%) [9]: 2%
- Population Mitochondria Different-Phenotype (%) [9]: 15%
- Population Mitotic Cells (%) [9]: 87%
- Population Normal (%) [9]: 97%
- Population Pyknosed Nuclei (%) [9]: 7%
- Population Tubulin-Different-Phenotype (%) [9]: 13%
- Total Cell Count [9]: 1040
- Population Apoptotic (%) [10]: 17%
- Population Fragmented Nuclei (%) [10]: 12%
- Population Healthy Nuclei (%) [10]: 81%
- Population Hoechst High Intensity Objects (%) [10]: 1%
- Population Membrane Permeable-Phenotype (%) [10]: 0%
- Population Mitochondria Different-Phenotype (%) [10]: 17%
- Population Mitotic Cells (%) [10]: 82%
- Population Normal (%) [10]: 98%
- Population Pyknosed Nuclei (%) [10]: 6%
- Population Tubulin-Different-Phenotype (%) [10]: 10%
- Total Cell Count [10]: 654
- Population Apoptotic (%) [11]: 28%
- Population Fragmented Nuclei (%) [11]: 13%
- Population Healthy Nuclei (%) [11]: 78%
- Population Hoechst High Intensity Objects (%) [11]: 2%
- Population Membrane Permeable-Phenotype (%) [11]: 0%
- Population Mitochondria Different-Phenotype (%) [11]: 17%
- Population Mitotic Cells (%) [11]: 71%
- Population Normal (%) [11]: 97%
- Population Pyknosed Nuclei (%) [11]: 8%
- Population Tubulin-Different-Phenotype (%) [11]: 8%
- Total Cell Count [11]: 789
- Population Apoptotic (%) [12]: 42%
- Population Healthy Nuclei (%) [12]: 80%
- Population Hoechst High Intensity Objects (%) [12]: 4%
- Population Mitochondria Different-Phenotype (%) [12]: 25%
- Population Mitotic Cells (%) [12]: 57%
- Population Normal (%) [12]: 95%
- Population Pyknosed Nuclei (%) [12]: 6%
- Population Tubulin-Different-Phenotype (%) [12]: 12%
- Total Cell Count [12]: 687
